From BindingDB's records for doi:10.1021/jm801330n (University of Siena, 2009)

Target: Reverse transcriptase (Human immunodeficiency virus 1, UniProt Q9WKE8)
Test: Binding affinity to HIV1 reverse transcriptase treated for 3 mins by surface plasmon resonance
Outline: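 Kinetic titration SPR at 25 °C against an RT surface, with an untreated dextran surface as reference. Running buffer: 10 mM Hepes, 150 mM NaCl, 3.4 mM EDTA, 0,01% P20, 4% DMSO, pH 7.5. Five sequential 3-min injections at 50 µL·min^-1 (0.075–1.2 µM, 2-fold steps), each followed by 2-min dissociation, and a final 20-min dissociation. Data were double-referenced.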

**Q.** Which koff does the source give for `COc1ccc([C@@H]2C[C@H]2CSc2nc([C@H](C)c3c(F)cccc3F)c(C)c(=O)[nH]2)cc1` here?
**A.** 2.1e-05 s⁻¹
